Measurements published in ChEMBL document CHEMBL1806371, “Selenocyanates and diselenides: a new class of potent antileishmanial agents” (Eur J Med Chem, 2011).
Active and inactive are the calls of the source. No cut-off for these calls is given here.

Legend:
[1] = Selectivity ratio, ratio of IC50 for human Jurkat cells to IC50 for Leishmania infantum MCAN/ES/89/IPZ229/1/89 amastigotes; type: ADME, cell-based; conditions: read-out: Ratio IC50
How it was run: (§1)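 Selectivity index is IC50 against Jurkat or THP-1 cells divided by IC50 against L. infantum amastigotes. Host cells were treated in log phase at 4×10^5 cells/mL for 24 h at 37 °C, 5% CO2, at 0.08, 0.4, 2.0, 10.0 and 50.0 μM. Viability was measured by flow cytometry with propidium iodide exclusion.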

Leishmania infantum [2] = assay: Antileishmanial activity against Leishmania infantum MCAN/ES/89/IPZ229/1/89 promastigotes assessed as growth inhibition at 12.5 uM after 24 hrs; type: functional
How it was run: (§2)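 Log-phase L. infantum promastigotes (RPMI-1640, 10% FCS, 25 mM HEPES, pH 7.2, 26 °C) treated at 2×10^6 parasites/mL for 24 h. Screening used 25, 12.5 and 6.25 μM to give percent growth inhibition. Living cells measured by flow cytometry with propidium iodide exclusion. At least three independent experiments.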

Leishmania infantum [3] = assay: Antileishmanial activity against Leishmania infantum MCAN/ES/89/IPZ229/1/89 promastigotes assessed as growth inhibition at 25 uM after 24 hrs; type: functional; how it was run: as §2
Leishmania infantum [4] = assay: Antileishmanial activity against Leishmania infantum MCAN/ES/89/IPZ229/1/89 promastigotes after 24 hrs […]; type: functional, organism-based; conditions: MCAN/ES/89/IPZ229/1/89, 24 h; how it was run: as §2
[5] = Selectivity ratio, ratio of IC50 for human THP1 cells to IC50 for Leishmania infantum MCAN/ES/89/IPZ229/1/89 amastigotes; type: ADME, cell-based; conditions: THP-1 cells, read-out: Ratio IC50; how it was run: as §1
Jurkat = assay: Cytotoxicity against human Jurkat cells assessed as live cells in neubauer chamber after 24 hrs by trypan blue assay; type: cell-based
Leishmania infantum [6] = assay: Antileishmanial activity against Leishmania infantum MCAN/ES/89/IPZ229/1/89 promastigotes assessed as growth inhibition at 6.25 uM after 24 hrs; type: functional; how it was run: as §2
THP-1 = assay: Cytotoxicity against human THP1 cells assessed as live cells in neubauer chamber after 24 hrs by trypan blue assay; type: cell-based; conditions: THP-1, 24 h
Leishmania infantum [7] = assay: Antileishmanial activity against Leishmania infantum MCAN/ES/89/IPZ229/1/89 amastigotes after 24 hrs by microscopy; type: functional, organism-based; conditions: MCAN/ES/89/IPZ229/1/89, 24 h
How it was run: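 Axenic L. infantum amastigotes (M199, 10% FCS, pH 5.4, 37 °C) treated in log phase at 1×10^6 parasites/mL for 24 h. Living cells counted by flow cytometry with propidium iodide exclusion, with microscopic observation by phase contrast or fluorescence. At least three independent experiments.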

[8] = Human intestinal absorption in human; type: ADME, organism-based; conditions: read-out: HIA
How it was run: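 Values are computed, not measured. Human intestinal absorption (%) and Caco-2 permeability (nm/s) were predicted in silico with the PreADMET program.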

Leishmania infantum [9] = assay: Antileishmanial activity against Leishmania infantum MCAN/ES/89/IPZ229/1/89 amastigotes expressing GFP infected in human THP1 cells assessed as parasite infected cells after 48 hrs by flow cytometry (reference value: 35%); type: functional, THP-1
[10] = Permeability across human Caco2 cells; type: ADME, cell-based; conditions: Caco-2, read-out: permeability
Leishmania infantum [11] = assay: Ratio of edelfosine IC50 to compound IC50 for Leishmania infantum MCAN/ES/89/IPZ229/1/89 amastigotes; type: functional
Leishmania infantum [12] = assay: Ratio of miltefosine IC50 to compound IC50 for Leishmania infantum MCAN/ES/89/IPZ229/1/89 amastigotes; type: functional

Row | SMILES | selectivity ratio [1] | GI (Leishmania infantum [2]) [%] | GI (Leishmania infantum [3]) [%] | IC50 (Leishmania infantum [4]) [µM] | selectivity ratio [5] | IC50 (Jurkat) [µM] | GI (Leishmania infantum [6]) [%] | IC50 (THP-1) [µM] | IC50 (Leishmania infantum [7]) [nM] | growth inhibition (GI) (Leishmania infantum [2]) | growth inhibition (GI) (Leishmania infantum [6]) | Fa [8] [%] | Activity (Leishmania infantum [9]) [%] | Papp [10] [×10⁻⁶ cm/s] | Ratio IC50 (Leishmania infantum [11]) | Ratio IC50 (Leishmania infantum [12]) | growth inhibition (GI) (Leishmania infantum [3])
1 | N#C[Se]CCc1ccc([N+](=O)[O-])cc1 | 1 | 81.8 | 88.9 | 11.9 | 5 | 2.4 | 46.6 | 17.2 | 3800 |  |  |  |  |  |  |  | 
2 | N#C[Se]Cc1cccc(C#N)c1 | 16 | 71.2 | 93 | 6.06 | 14 | 8.71 | 42.2 | 7.6 | 530 |  |  |  |  |  |  |  | 
3 | CSc1ccc(C[Se][Se]Cc2ccc(SC)cc2)cc1 |  |  | 17.5 |  |  |  |  |  |  | inactive | inactive |  |  |  |  |  | 
4 | O=[N+]([O-])c1cccc(C[Se][Se]Cc2cccc([N+](=O)[O-])c2)c1 |  | 29.4 | 41.2 |  |  |  | 18.1 |  |  |  |  |  |  |  |  |  | 
5 | CN(C)c1ccc([Se][Se]c2ccc(N(C)C)cc2)cc1 | > 65 | 67.7 | 77.6 |  | 29 | > 50 | 51.5 | > 25 |  |  |  | 100 | 23 | 5.61 |  |  | 
6 | O=[N+]([O-])c1ccc(CC[Se][Se]CCc2ccc([N+](=O)[O-])cc2)cc1 |  | 3.2 | 28.4 |  |  |  | 1.2 |  |  |  |  |  |  |  |  |  | 
7 | CSc1ccc(C[Se]C#N)cc1 | 2 | 92.9 | 97.2 | 11.6 | 6 | 5.07 | 77.3 | 17 | 3020 |  |  |  |  |  |  |  | 
8 | O=[N+]([O-])c1ccccc1C[Se][Se]Cc1ccccc1[N+](=O)[O-] | 9 | 58.9 | 77.2 | 12.5 | 8 | 2.62 | 50 | 2.42 | 290 |  |  |  |  |  | 2.8 | 9.8 | 
9 | Brc1ccc(C[Se][Se]Cc2ccc(Br)cc2)cc1 |  | 1.9 | 12.2 |  |  |  |  |  |  |  | inactive |  |  |  |  |  | 
10 | FC(F)(F)c1ccc(C[Se][Se]Cc2ccc(C(F)(F)F)cc2)cc1 |  | 6 | 12.2 |  |  |  | 11 |  |  |  |  |  |  |  |  |  | 
11 | N#C[Se]Cc1ccc(C#N)cc1 | 24 | 80.4 | 97 | 4.14 | 15 | 13.4 | 51.5 | 7.97 | 550 |  |  |  |  |  |  |  | 
12 | c1ccc(C[Se][Se]Cc2ccccc2)cc1 [BISBENZYLDISELENIDE] | 41 | 43.6 | 60.4 |  | 51 | 26.1 | 33.2 | 32.2 | 630 |  |  | 100 | 24 | 5.83 |  |  | 
13 | N#C[Se]Cc1ccccc1[N+](=O)[O-] | 38 | 89.8 | 98.6 | 3.32 | 21 | 12.9 | 74 | 7.1 | 340 |  |  |  |  |  | 2.4 | 8.3 | 
14 | CC(=O)Nc1ccc([Se][Se]c2ccc(NC(C)=O)c(C(=O)O)c2)cc1C(=O)O |  |  |  |  |  |  |  |  |  |  |  |  |  |  |  |  | inactive
15 | COc1ccc(C[Se][Se]Cc2ccc(OC)cc2)cc1 |  | 9.9 | 31.7 |  |  |  | 0.5 |  |  |  |  |  |  |  |  |  | 
16 | N#Cc1ccccc1C[Se][Se]Cc1ccccc1C#N |  | 16.5 | 31.5 |  |  |  | 7.3 |  |  |  |  |  |  |  |  |  | 
17 | Nc1ccc([Se][Se]c2ccc(N)c(C(=O)O)c2)cc1C(=O)O |  |  |  |  |  |  |  |  |  |  |  |  |  |  |  |  | inactive
18 | Cc1ccc(C[Se]C#N)cc1 | 4 | 82.8 | 98.6 | 11.8 | 7 | 14.4 | 52.8 | 24 | 3330 |  |  |  |  |  |  |  | 
